The source of these data is the RNAGym collection of RNA variant scans (doi:10.1002/anie.201605470).

The chains are these.
B1: Osa-1-4 twister ribozyme (parent)
chain: CCGCCUAACACUGCCAAUGCCGGUCCCAAGCCCGGAUAAAAGUGGAGGGGGCGG

The variants in the series derive from B1. In words: self-cleavage, relative activity (ratio to wild type); higher = more cleavage; co-transcriptional. In short, it runs like this:
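For each read, cleavage status was taken from whether upstream sequence was present. The reads came from an Oryza sativa twister ribozyme of 54 nucleotides, whose DNA template was synthesised with 97 % wild-type base and 1 % of each other base at the 48 positions downstream of the cleavage site. The template was transcribed in vitro at 37 °C for 2 h with co-transcriptional self-cleavage, and the RNA was reverse-transcribed using a template-switching oligonucleotide, PCR-amplified and deep-sequenced. Relative activity is the fraction cleaved normalised to wild type.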
For the variant A10G U24G, the self-cleavage is 0.04.
The value for A10G U24C was 0.1; that for A10G U24A was 0.09; that for A10G C20G was 0.09.
The value for A10G C20U was 0.81.
The value for A10G C20A was 0.78; that for A10U was 0.05.
As for A10G G23U, the self-cleavage came out at 0.05.
The value for A10G G23A was 0.1.
Then A10G G23C, with 0.05; and A10G C21U, with 0.89.
Then A10G C21G, with 0.08; and A10G C21A, with 0.33.
For A10G C15A, the self-cleavage came out at 0.17.
The value for A10G C15U was 0.14; that for A10G C15G was 0.2.
Consider A10G G47C, for which the self-cleavage is 0.07.
Then A10G G47A, with 0.13; and A10G G47U, with 0.12; and A10G C14U, with 0.28.
The value for A10G C14A was 0.11.
As for A10G C14G, the self-cleavage is 0.16.
Consider A10U C9U, for which the self-cleavage was determined as 0.05.
The value for A10U C9A was 0.04.
The value for A10U C9G was 0.07.
Regarding A10G G50U, the self-cleavage is 0.98.
The value for A10G G50C was 0.82; that for A10G G50A was 0.49.
Then A10G U37A, with 0.67.
Consider A10G U37G, for which the self-cleavage came to 0.87.
The value for A10G U37C was 0.95.
For A10G C33G, the self-cleavage came out at 0.07.
Then A10G C33U, with 0.33; and A10G C33A, with 0.1; and A10U C27G, with 0.04.
The value for A10U C27U was 0.05.
Turning to A10U C27A, the self-cleavage was determined as 0.02.
Then A10U C14U, with 0.04; and A10U C14A, with 0.02.
Regarding A10U C14G, the self-cleavage is 0.03.
The value for A10G G54U was 0.89.
As for A10G G54A, the self-cleavage was found to be 0.9.
Then A10G G54C, with 0.85.
The value for A10G C32A was 0.07; that for A10G C32U was 0.1; that for A10G C32G was 0.15.
The value for A10U A36U was 0.04; that for A10U A36G was 0.05; that for A10U A36C was 0.03.
As to A10U A41C, the self-cleavage came to 0.04.
The value for A10U A41G was 0.04.
Then A10U A41U, with 0.07; and A10G G49U, with 0.09.
With A10G G49C, the self-cleavage was 0.07.
Then A10G G49A, with 0.07; and A10G C26A, with 0.04.
Then A10G C26U, with 0.5; and A10G C26G, with 0.18; and A10U A38C, with 0.06.
Regarding A10U A38U, the self-cleavage came to 0.05.
The value for A10U A38G was 0.07; that for A10G U18G was 0.66; that for A10G U18C was 0.68.
Then A10G U18A, with 0.85; and A10G U12C, with 0.12; and A10G U12A, with 0.21.
The value for A10G U12G was 0.2; that for A10G U43C was 0.96; that for A10G U43A was 0.79.
For A10G U43G, the self-cleavage is 0.3.
The value for A10G G53U was 0.22; that for A10G G53A was 0.41.
The value for A10G G53C was 0.07.
The value for A10G C52U was 0.95.
Turning to A10G C52G, the self-cleavage was found to be 0.75.
Then A10G C52A, with 0.92; and A10G G42U, with 0.06; and A10G G42C, with 0.12.
Then A10G G42A, with 0.22; and A10G G48C, with 0.06; and A10G G48U, with 0.06.
As to A10G G48A, the self-cleavage came out at 0.07.
For the variant A10U A46C, the self-cleavage is 0.02.
Then A10U A46U, with 0.03.
The value for A10U A46G was 0; that for A10G C27U was 0.1.
For the variant A10G C27G, the self-cleavage stood at 0.07.
Then A10G C27A, with 0.12; and A10G G45U, with 0.1.
The value for A10G G45C was 0.06.
For the variant A10G G45A, the self-cleavage amounted to 0.17.
Take A10U A29U: the self-cleavage was 0.03.
The value for A10U A29C was 0.01; that for A10U A29G was 0.03.
The value for A10U C15A was 0.03; that for A10U C15U was 0.04.
Turning to A10U C15G, the self-cleavage stood at 0.03.
Then A10G C31G, with 0.1; and A10G C31A, with 0.05; and A10G C31U, with 0.36.
A10G G34A: the self-cleavage was found to be 0.24.
Then A10G G34C, with 0.12; and A10G G34U, with 0.14.
The value for A10U A17U was 0.08.
The value for A10U A17G was 0.07.
Regarding A10U A17C, the self-cleavage came out at 0.04.
Then A10U A40G, with 0.05; and A10U A40C, with 0.01.
The value for A10U A40U was 0.05; that for A10G G44U was 0.87; that for A10G G44C was 0.81.
Then A10G G44A, with 0.72; and A10U C25A, with 0.03; and A10U C25U, with 0.05.
Consider A10U C25G, for which the self-cleavage turned out to be 0.02.
On to A10G G30A, for which the self-cleavage came to 0.05.
The value for A10G G30C was 0.07; that for A10G G30U was 0.05.
Then A10U C21A, with 0.03.
Then A10U C21U, with 0.07; and A10U C21G, with 0.02.
As for A10G G13A, the self-cleavage stood at 0.08.
As for A10G G13U, the self-cleavage came to 0.04.
The value for A10G G13C was 0.03.
The value for A10G C11U was 0.8.
Then A10G C11G, with 0.12.
Turning to A10G G19C, the self-cleavage came out at 0.09.
The value for A10G G19A was 0.28; that for A10G G19U was 0.13.
Turning to A10G G22A, the self-cleavage came to 0.38.
The value for A10G G22C was 0.05; that for A10G G22U was 0.16; that for A10U C26A was 0.01.
Then A10U C26U, with 0.04; and A10U C26G, with 0.05.
With A10G G35U, the self-cleavage came out at 0.4.
The value for A10G G35C was 0.13; that for A10G G35A was 0.41.
Then A10G C25G, with 0.08.
Then A10G C25U, with 0.4.
As to A10G C25A, the self-cleavage amounted to 0.07.
The value for A10U C11U was 0.05; that for A10U C11G was 0.03; that for A10U C11A was 0.04.
The value for A10U A7G was 0.08; that for A10U A7C was 0.02.
The value for A10U A7U was 0.03; that for A10U C20G was 0.03; that for A10U C20A was 0.05.
Turning to A10U C20U, the self-cleavage was found to be 0.05.
The value for A10U A8C was 0.03; that for A10U A8G was 0.05; that for A10U A8U was 0.04.
Then A10U A28C, with 0.03; and A10U A28U, with 0.05.
A10U A28G: the self-cleavage amounted to 0.04.
For the variant A10U C31G, the self-cleavage was 0.03.
The value for A10U C31A was 0; that for A10G G51A was 0.28.
Consider A10G G51C, for which the self-cleavage worked out at 0.08.
Turning to A10G G51U, the self-cleavage stood at 0.18.
Take A10U A16C: the self-cleavage is 0.03.
Then A10U A16U, with 0.06; and A10U A16G, with 0.06.
The value for A10U A39U was 0.12; that for A10U A39G was 0.08; that for A10U A39C was 0.04.
